Data reported in PubChem BioAssay AID624064 (Broad Institute, 2012).
Calls of active or inactive are those of the source.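 How the source made its calls: active means fitted curve reaching 35% inhibition at both 405 and 600 nm absorbance, in duplicate, within twice the top valid dose; inactive means the rest, including signal rising instead of falling.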

Test system: P. aeruginosa growth with EDDHA, OD600, 24-30 h
Experiment: P. aeruginosa growth delay under iron chelation, dose response, whole organism, OD600, EDDHA, dry powder, set 7 (AID 624064)
Settings: not given
Summary of the method: (§1)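 Material: Pseudomonas aeruginosa whole cells, strain ATCC 15692. Quantity: bacterial inoculum at final OD600 of 0.0000005. Buffer or medium: succinate M9 medium, pH 7.0, iron-limited with 2 µM EDDHA (final). Times: 24-30 h exposure at 37 °C. Signal: absorbance at 600 nm (optical density).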

Structure (SMILES) | AC35
CCCCC(C#N)c1ccc(F)cc1 (stereo not given) | > 120 µM (inactive)

Test system: not listed separately
Experiment: as above
Settings: P. aeruginosa growth with EDDHA, OD600, 24-30 h; at 120 µM (top of the series)
Summary of the method: as §1

Structure (SMILES) | activity change, negative = inhibition
N#Cc1cccc(C(C#N)c2ccc(F)cc2)n1 (stereo not given) | -25.4% (inactive)
CCCCC(C#N)c1ccc(F)cn1 (stereo not given) | -4.82% (inactive)
N#CC(c1ccc(Cl)cc1)N1CCCC1 (stereo not given) | -7.6% (inactive)
Clc1ccc(C(c2cccc(Cl)n2)c2nn[nH]n2)cc1 (stereo not given) | 11.3% (inactive)
COCCC(C#N)c1ccc(F)cc1 (stereo not given) | -1.09% (inactive)
N#CC1c2ccc(Cl)cc2CCc2cccnc21 (stereo not given) | 31.2% (inactive)
COCCC(C#N)c1ccc(Cl)cc1 (stereo not given) | -16.8% (inactive)
COCCOCCC(C#N)c1ccc(F)cc1 (stereo not given) | -18.1% (inactive)
N#CC(c1ccc(F)cc1)c1cccc(Cl)n1 (stereo not given) | -35.8% (inactive)
CN(C)CCCC(C#N)c1ccc(Cl)cc1 (stereo not given) | -12.9% (inactive)
CN(C)CCCC(C#N)c1ccc(F)cc1 (stereo not given) | -34.3% (inactive)
CCCCC(C#N)c1ccc(Cl)cc1 (stereo not given) | 13.2% (inactive)
CCCCC(C#N)c1ccccn1 (stereo not given) | 11% (inactive)
CCCCC(c1ccc(Cl)cc1)c1nn[nH]n1 (stereo not given) | -5.82% (inactive)
COCCOCCC(C#N)c1ccc(Cl)cc1 (stereo not given) | 2.11% (inactive)
N#CC(c1ccc(C(F)(F)F)c(Cl)n1)c1ccccc1OC(F)(F)F (stereo not given) | -8.43% (inactive)
CCCCC(C#N)c1ccc(Cl)cn1 (stereo not given) | -2.96% (inactive)
COCCNC(C#N)c1ccc(Cl)cc1 (stereo not given) | -0.512% (inactive)
N#CC(c1ccc(Cl)cc1)c1ccccn1 (stereo not given) | -30.8% (inactive)
